In ChEMBL document CHEMBL2169862, “Synthesis and biological evaluation of 1α,25-dihydroxyvitamin D₃ analogues with a long side chain at C12 and short C17 side chains” (J Med Chem, 2012) one finds Activity, IC50 and EC50 data, which are given here for four compounds.

Calls of active or inactive are those of the source. No cut-off for these calls is given here.

Data set [1] has as its system SW480-ADH. Briefly: Effect on cellular PIP4K2B mRNA level in human SW480-ADH cells at 10 '-9 to 10 '-7 M after 48 hrs by RT-PCR analysis. Type of data set: functional, cell-based. The procedure, abridged:
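SW480-ADH cells treated 48 h in medium with charcoal-treated FCS; vehicle controls. Quantitative RT-PCR: 95 °C 10 min, then 40 cycles of 95 °C 15 s and 60 °C 30 s. Expression normalized to RPLP0 by comparative C_T method. Measurements in triplicate.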

For data set [2], the system named is Mus musculus. Briefly: Toxicity in CD-1 mouse assessed as body weight loss at 0.3 ug/kg, ip administered every other day for 3 weeks measured on day 21. The data set is classed as organism-based. Particulars: in vivo, 0.0003 mg/kg, 504 h. The essentials: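 Female CD-1 mice, 6–8 weeks, six per group. Dosed ip in sesame oil every other day for three weeks; vehicle controls. Body weight recorded every other day.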

Data set [3] deals with Mus musculus. In words: Increase in serum Calcium levels in CD-1 mouse at 0.3 ug/kg, ip administered every other day for 3 weeks measured on day 21. The data set is classed as functional. The essentials:
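Female CD-1 mice, 6–8 weeks, six per group. Dosed ip in sesame oil every other day for three weeks; vehicle controls. Serum calcium measured with a colorimetric calcium kit a day after the last dose (day 21). Shown as percentage of calcium increase over untreated mice, with the 1α,25-(OH)₂D₃ group set to 100%. SD reported.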

Data set [4] deals with SW480-ADH. In words: Induction of human SW480-ADH cell differentiation assessed as formation of compact epithelioid islands of highly adherent cells at 10 '-8 M after 48 hrs by phase-contrast microscopy. Type of data set: functional, cell-based. The essentials: (§1)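 SW480-ADH colon cancer cells were treated for 48 h with compound or vehicle in medium with charcoal-treated FCS. Differentiation was scored as compact epithelioid islands of highly adherent cells. A representative experiment is shown.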

In data set [5] the test system is SW480-ADH. In words: Induction of human SW480-ADH cell differentiation assessed as formation of compact epithelioid islands of highly adherent cells at 10 '-7 M after 48 hrs by phase-contrast microscopy. Type of data set: functional, cell-based. The procedure, abridged: as §1
Another data set relates to MCF7. Briefly: Antiproliferative activity against human MCF7 cells at 10 '-7 M after 48 hrs by MTT assay relative to untreated-control. Type of data set: functional, cell-based. The procedure, abridged:
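MCF-7 cells seeded at 5 × 10⁴ per well, treated 24 h later for 48 h in medium with charcoal-treated FCS; vehicle controls. MTT (0.5 μg/μL) added for 1 h, medium removed, formazan dissolved in DMSO, absorbance read at 570 nm. Three individual experiments averaged; SD shown.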

Data set [6] concerns the target T1, Vitamin D3 receptor (Homo sapiens, UniProt P11473).
T1 sequence (P11473 whole entry): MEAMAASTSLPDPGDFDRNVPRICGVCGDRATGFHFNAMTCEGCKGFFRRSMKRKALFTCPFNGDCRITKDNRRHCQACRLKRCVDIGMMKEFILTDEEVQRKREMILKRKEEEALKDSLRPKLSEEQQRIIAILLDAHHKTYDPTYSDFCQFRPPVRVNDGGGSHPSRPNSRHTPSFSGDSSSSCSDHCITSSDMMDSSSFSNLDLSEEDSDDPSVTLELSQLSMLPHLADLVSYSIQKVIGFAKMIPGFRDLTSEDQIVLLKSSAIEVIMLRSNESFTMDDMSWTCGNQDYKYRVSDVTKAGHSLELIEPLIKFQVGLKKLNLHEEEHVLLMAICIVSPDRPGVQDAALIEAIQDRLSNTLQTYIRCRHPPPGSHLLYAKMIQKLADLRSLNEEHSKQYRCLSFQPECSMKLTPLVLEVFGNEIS
In words: Binding affinity to VDR assessed as inhibition of fluorescent ligand by fluorescence polarization competition assay. In general terms: Fluorescence polarisation rises when a labelled molecule tumbles more slowly, as on binding a larger partner.

Data set [7] has as its target T1, Vitamin D3 receptor. Briefly: Agonist activity at VDR in human MCF7 cells assessed as transcription of CYP24A1 gene after 24 hrs by luciferase reporter gene assay. The data set is classed as functional, cell-based.

`C=C1/C(=C\C=C2/CCC[C@]3(C)[C@@H]([C@H](C)CCCC(C)(C)O)CC[C@@H]23)C[C@@H](O)C[C@@H]1O` [CALCITRIOL]: the result in the data set on SW480-ADH [1] was inactive. Further, the values for the Activity entry in the data set on Mus musculus [2] and in the data set on Mus musculus [3] were “Non-toxic” and 100%, respectively. In addition, the result with SW480-ADH [4], with SW480-ADH [5] and with MCF7 was Active.

For the compound `C=C1/C(=C\C=C2/CC[C@@H](CCCCCCC(C)(C)O)[C@]3(C)[C@@H]([C@H](C)CCCO)CC[C@@H]23)C[C@@H](O)C[C@@H]1O`, the outcome in the data set on SW480-ADH [1] and in the data set with SW480-ADH [4] was inactive. In addition, the figures for the Activity result in the data set with Mus musculus [2] and with Mus musculus [3] were “Non-toxic” and 1%, respectively. Moreover, the outcome in the data set with SW480-ADH [5] and with MCF7 was Active. The IC50 on Vitamin D3 receptor [6] is 15.7 nM. Moreover, the 50% effective concentration (EC50) at Vitamin D3 receptor [7] came out at 5.74 nM.

`C=C1/C(=C\C=C2/CC[C@@H](CCCCCCC(C)(C)O)[C@]3(C)[C@@H]([C@H](C)CO)CC[C@@H]23)C[C@@H](O)C[C@@H]1O`: the outcome in the data set on SW480-ADH [1] and in the data set on SW480-ADH [4] was inactive. The Activity entry was “Non-toxic” with Mus musculus [2] and 0% in the data set on Mus musculus [3]. Besides, the outcome in the data set on SW480-ADH [5] and in the data set with MCF7 was Active. Also, the IC50 at Vitamin D3 receptor [6] is 20.9 nM. In addition, at Vitamin D3 receptor [7], the EC50 was found to be 8.19 nM.

With `C=C1/C(=C\C=C2/CC[C@@H](CCCCCCC(C)(C)O)[C@]3(C)[C@@H]([C@H](C)CCO)CC[C@@H]23)C[C@@H](O)C[C@@H]1O`, the outcome in the data set on SW480-ADH [1] and in the data set with SW480-ADH [4] was inactive. In addition, the Activity result in the data set on Mus musculus [2] is reported as “Non-toxic”; with Mus musculus [3], 18%. In addition, the outcome in the data set on SW480-ADH [5] and in the data set on MCF7 was Active. The IC50 at Vitamin D3 receptor [6] was 27.3 nM. Moreover, the EC50 at Vitamin D3 receptor [7] came to 9.04 nM.

As a reminder, the IC50 is the concentration needed to halve the response being measured. The EC50 is the concentration that produces a half-maximal response.
